ChEMBL document CHEMBL2424550, “Discovery of cyclic sulfoxide hydroxyethylamines as potent and selective β-site APP-cleaving enzyme 1 (BACE1) inhibitors: structure based design and in vivo reduction of amyloid β-peptides” (Bioorg Med Chem Lett, 2013)

Assay: Clearance in mouse liver microsomes
Format: ADME, Microsome
Settings: read-out: CLH
Method in brief: (§1)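 Compounds incubated at 37 °C with human or mouse liver microsomes.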

| Compound | microsomal CLint |
| --- | --- |
| COC[C@@H](Oc1cc(C[C@@H]2C[S@@+]([O-])C[C@H](NCc3cnn(CC(C)(C)C)c3)[C@H]2O)cc(F)c1N)C(F)(F)F | 380 µL/min/mg |
| COC[C@@H](Oc1cc(C[C@@H]2C[S+]([O-])C[C@H](N)[C@H]2O)cc(F)c1N)C(F)(F)F (stereo partly specified) | 180 µL/min/mg |
| COC[C@@H](Oc1cc(C[C@@H]2C[S@@+]([O-])C[C@H](NCc3cc(C(C)(C)C)ccc3F)[C@H]2O)cc(F)c1N)C(F)(F)F | 580 µL/min/mg |

More lines, now with the values ahead:

| microsomal CLint | Compound |
| --- | --- |
| 190 µL/min/mg | COC[C@@H](Oc1cc(C[C@@H]2C[S@@+]([O-])C[C@H](NCc3cccc(OC(C)C)c3)[C@H]2O)cc(F)c1N)C(F)(F)F |
| 210 µL/min/mg | COC[C@@H](Oc1cc(C[C@@H]2C[S@@+]([O-])C[C@H](NCc3cccc(C(C)(C)CO)c3)[C@H]2O)cc(F)c1N)C(F)(F)F |
| 150 µL/min/mg | COC[C@@H](Oc1cc(C[C@@H]2C[S@@+]([O-])C[C@H](NCc3cccc(C(C)(C)O)c3)[C@H]2O)cc(F)c1N)C(F)(F)F |

Assay: Clearance in human liver microsomes
Format: ADME, Microsome
Settings: read-out: CLH
Method in brief: as §1

| Compound | microsomal CLint |
| --- | --- |
| COC[C@@H](Oc1cc(C[C@@H]2C[S@@+]([O-])C[C@H](NCc3cnn(CC(C)(C)C)c3)[C@H]2O)cc(F)c1N)C(F)(F)F | 140 µL/min/mg |
| COC[C@@H](Oc1cc(C[C@@H]2C[S+]([O-])C[C@H](N)[C@H]2O)cc(F)c1N)C(F)(F)F (stereo partly specified) | 190 µL/min/mg |
| COC[C@@H](Oc1cc(C[C@@H]2C[S@@+]([O-])C[C@H](NCc3cc(C(C)(C)C)ccc3F)[C@H]2O)cc(F)c1N)C(F)(F)F | 400 µL/min/mg |

Results, then the compound that gave them:

| microsomal CLint | Compound |
| --- | --- |
| 280 µL/min/mg | COC[C@@H](Oc1cc(C[C@@H]2C[S@@+]([O-])C[C@H](NCc3cccc(OC(C)C)c3)[C@H]2O)cc(F)c1N)C(F)(F)F |
| 80 µL/min/mg | COC[C@@H](Oc1cc(C[C@@H]2C[S@@+]([O-])C[C@H](NCc3cccc(C(C)(C)CO)c3)[C@H]2O)cc(F)c1N)C(F)(F)F |
| 40 µL/min/mg | COC[C@@H](Oc1cc(C[C@@H]2C[S@@+]([O-])C[C@H](NCc3cccc(C(C)(C)O)c3)[C@H]2O)cc(F)c1N)C(F)(F)F |

Assay: Lipophilicity, log P of the compound
Format: physicochemical
Settings: octanol/water

| Compound | logP |
| --- | --- |
| COc1cc(C[C@@H]2C[S@@+]([O-])C[C@H](NCc3cccc(C(C)(C)C)c3)[C@H]2O)cc(F)c1N | 3.5 |
| COC[C@@H](Oc1cc(C[C@@H]2C[S@@+]([O-])C[C@H](NCc3cnn(CC(C)(C)C)c3)[C@H]2O)cc(F)c1N)C(F)(F)F | 2.9 |
| CC(C)(C)c1cccc(CN[C@H]2C[S@@+]([O-])C[C@@H](Cc3cc(F)c(N)c(OC(C(F)(F)F)C(F)(F)F)c3)[C@@H]2O)c1 | 4.9 |
| CC(C)(C)c1cccc(CN[C@H]2CS(=O)(=O)C[C@@H](Cc3cc(F)c(N)c(OC(C(F)(F)F)C(F)(F)F)c3)[C@@H]2O)c1 | 5.1 |
| COC[C@@H](Oc1cc(C[C@@H]2C[S@@+]([O-])C[C@H](NCc3cc(C(C)(C)C)ccc3F)[C@H]2O)cc(F)c1N)C(F)(F)F | 4.1 |

Second part, the compound after the results:

| logP | Compound |
| --- | --- |
| 3.6 | COC[C@@H](Oc1cc(C[C@@H]2C[S@@+]([O-])C[C@H](NCc3cccc(OC(C)C)c3)[C@H]2O)cc(F)c1N)C(F)(F)F |
| 3.4 | COC[C@@H](Oc1cc(C[C@@H]2C[S@@+]([O-])C[C@H](NCc3cccc(C(C)(C)CO)c3)[C@H]2O)cc(F)c1N)C(F)(F)F |
| 3.7 | CC(C)(C)c1cccc(CN[C@H]2C[S@+]([O-])C[C@@H](Cc3cc(F)c(N)c(O[C@H](CO)C(F)(F)F)c3)[C@@H]2O)c1 |

Assay: Dissociation constant, pKa of the compound
Format: physicochemical
Settings: not given
Method in brief: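 Measured by multi-wavelength UV spectroscopy across a linear pH gradient of 2–12 units.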

| Compound | pKa |
| --- | --- |
| CC(C)(C)c1cccc(CN[C@H]2CS(=O)(=O)C[C@@H](Cc3cc(F)c(N)c(OC(C(F)(F)F)C(F)(F)F)c3)[C@@H]2O)c1 | 5.7 |

Assay: Apparent permeability of the compound in MDCK cells expressing human MDR1
Format: ADME, cell-based, Canis lupus familiaris
Settings: dog
Method in brief: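 Apparent permeability (Papp, […]) measured across MDR1-MDCK cell monolayers transfected with human MDR1.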

| Compound | Papp |
| --- | --- |
| CC(C)(C)c1cccc(CN[C@H]2C[S@+]([O-])C[C@@H](Cc3cc(O)c(N)c(F)c3)[C@@H]2O)c1 | 9 ×10⁻⁶ cm/s |
| COc1cc(C[C@@H]2C[S@@+]([O-])C[C@H](NCc3cccc(C(C)(C)C)c3)[C@H]2O)cc(F)c1N | 22 ×10⁻⁶ cm/s |
| COC[C@@H](Oc1cc(C[C@@H]2C[S@@+]([O-])C[C@H](NCc3cnn(CC(C)(C)C)c3)[C@H]2O)cc(F)c1N)C(F)(F)F | 10 ×10⁻⁶ cm/s |
| CC(C)(C)c1cccc(CN[C@H]2C[S@@+]([O-])C[C@@H](Cc3cc(F)c(N)c(OC(C(F)(F)F)C(F)(F)F)c3)[C@@H]2O)c1 | 11 ×10⁻⁶ cm/s |
| CC(C)(C)c1cccc(CN[C@H]2CS(=O)(=O)C[C@@H](Cc3cc(F)c(N)c(OC(C(F)(F)F)C(F)(F)F)c3)[C@@H]2O)c1 | 4 ×10⁻⁶ cm/s |
| COC[C@@H](Oc1cc(C[C@@H]2C[S@@+]([O-])C[C@H](NCc3cc(C(C)(C)C)ccc3F)[C@H]2O)cc(F)c1N)C(F)(F)F | 24 ×10⁻⁶ cm/s |

Other lines, results leading:

| Papp | Compound |
| --- | --- |
| 21 ×10⁻⁶ cm/s | COC[C@@H](Oc1cc(C[C@@H]2C[S@@+]([O-])C[C@H](NCc3cccc(OC(C)C)c3)[C@H]2O)cc(F)c1N)C(F)(F)F |
| 10 ×10⁻⁶ cm/s | COC[C@@H](Oc1cc(C[C@@H]2C[S@@+]([O-])C[C@H](NCc3cccc(C(C)(C)CO)c3)[C@H]2O)cc(F)c1N)C(F)(F)F |
| 16 ×10⁻⁶ cm/s | CC(C)(C)c1cccc(CN[C@H]2C[S@+]([O-])C[C@@H](Cc3cc(F)c(N)c(O[C@H](CO)C(F)(F)F)c3)[C@@H]2O)c1 |
| 8 ×10⁻⁶ cm/s | COC[C@@H](Oc1cc(C[C@@H]2C[S@@+]([O-])C[C@H](NCc3cccc(C(C)(C)O)c3)[C@H]2O)cc(F)c1N)C(F)(F)F |
